This is an account of results in ChEMBL document CHEMBL1126205, “Novel spirosuccinimides with incorporated isoindolone and benzisothiazole 1,1-dioxide moieties as aldose reductase inhibitors and antihyperglycemic agents” (1992).

Activity calls are given as the source filed them. The calls are words filed in the database; no cut-off is given here.

The test system of assay [1] is Rattus norvegicus. As to the kind of experiment: In vivo galactitol inhibitory activity measured by its ability to inhibit galactitol accumulation in diaphragm at 3 mg/Kg/day; NS=Not significant. It is filed as functional, organism-based. The essentials:
(§1)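 Rats (n = 6) fed 20% galactose for 4 days, with compound given in the diet at the stated mg/kg per day. Galactitol accumulation in lens, sciatic nerve or diaphragm is scored as percent inhibition versus the non-treated group, as means of 3–8 drug-treated tissue samples. Dunnett's multiple comparison test applies; NS means p > 0.05.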

In assay [2] the test system is Rattus norvegicus. In words: In vivo galactitol inhibitory activity measured by its ability to inhibit galactitol accumulation in sciatic nerve at 3 mg/Kg/day; NS=Not significant. The assay is classed as functional, organism-based. In outline:
(§2)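 Rats (n = 6) fed 20% galactose for 4 days, with compound given in the diet at the stated daily dose. Galactitol accumulation was measured in lens, sciatic nerve and diaphragm, and % inhibition was taken versus the nontreated group. Means are from three to eight drug-treated tissue samples. Dunnett's multiple comparison test was applied, with p > 0.05 reported as not significant.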

For assay [3], the target named is Aldo-keto reductase family 1 member B1 (Bos taurus) (UniProt P16116). In words: In vitro aldose reductase inhibitory activity measured by NADPH-dependent inhibition of glyceraldehyde reduction in a partially purified bovine lens preparation at 10E-7 M. The essentials:
(§3)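 Aldose reductase partially purified from bovine lens. Inhibition of NADPH-dependent glyceraldehyde reduction is measured at the single stated concentration and reported as percent inhibition, the mean of two determinations.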

The subject of assay [4] is Mus musculus. In words: Antihyperglycemic activity measured as percent decrease in mice plasma glucose at 100 mg/Kg/day. The assay is classed as functional. The essentials: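 Male db/db (C57BL/KsJ) mice, 4–6 per group, dosed at 100 mg/kg per day. Plasma glucose of the drug-treated group is expressed as percent decrease relative to a vehicle-treated control group. Values are mean ± SE, with p < 0.05 marked.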

For assay [5], the system named is Rattus norvegicus. As to the kind of experiment: In vivo galactitol inhibitory activity measured by its ability to inhibit galactitol accumulation in lens at 3 mg/Kg/day; NS=Not significant. Particulars: Lens of camera-type eye. The assay is classed as functional, organism-based. In outline: as §1
Assay [6] deals with Aldo-keto reductase family 1 member B1 (Bos taurus) (UniProt P16116). In words: In vitro aldose reductase inhibitory activity measured by NADPH-dependent inhibition of glyceraldehyde reduction in a partially purified bovine lens preparation at 10E-6 M. The essentials: as §3
For assay [7], the system named is Rattus norvegicus. In words: In vivo galactitol inhibitory activity measured by its ability to inhibit galactitol accumulation in lens at 97 mg/Kg/day; NS=Not significant (% Inhibition). It is filed as functional, organism-based. Particulars: Lens of camera-type eye. In outline: as §2
The subject of assay [8] is Rattus norvegicus. As to the kind of experiment: In vivo galactitol inhibitory activity measured by its ability to inhibit galactitol accumulation in diaphragm at 97 mg/kg/day. It is filed as functional. In outline:
as §1

The test system of assay [9] is Rattus norvegicus. In words: In vivo galactitol inhibitory activity measured by its ability to inhibit galactitol accumulation in sciatic nerve at 97 mg/kg/day. The assay is classed as functional. The essentials: as §2
Assay [10] relates to Rattus norvegicus. As to the kind of experiment: In vivo galactitol inhibitory activity measured by its ability to inhibit galactitol accumulation in lens at 4 mg/Kg/day; NS=Not significant (% Inhibition). It is filed as functional, organism-based. Particulars: Lens of camera-type eye. The essentials: as §1
Assay [11] concerns Rattus norvegicus. As to the kind of experiment: In vivo galactitol inhibitory activity measured by its ability to inhibit galactitol accumulation in sciatic nerve at 4 mg/Kg/day; NS=Not significant (% Inhibition). It is filed as functional, organism-based. In outline:
as §2

In assay [12] the test system is Rattus norvegicus. As to the kind of experiment: In vivo galactitol inhibitory activity measured by its ability to inhibit galactitol accumulation in diaphragm at 4 mg/Kg/day; NS=Not significant (% Inhibition). It is filed as functional, organism-based. In outline: as §1
Assay [13] relates to Rattus norvegicus. In words: In vivo galactitol inhibitory activity measured by its ability to inhibit galactitol accumulation in diaphragm at 6 mg/Kg/day. It is filed as functional. The essentials: as §1
Assay [14] relates to Rattus norvegicus. In words: In vivo galactitol inhibitory activity measured by its ability to inhibit galactitol accumulation in lens at 6 mg/Kg/day; NS=Not significant (% Inhibition). The assay is classed as functional, organism-based. Particulars: Lens of camera-type eye. In outline: as §1
The subject of assay [15] is Rattus norvegicus. In words: In vivo galactitol inhibitory activity measured by its ability to inhibit galactitol accumulation in sciatic nerve at 6 mg/Kg/day. It is filed as functional. In outline: as §2
The test system of assay [16] is Rattus norvegicus. In words: In vivo galactitol inhibitory activity measured by its ability to inhibit galactitol accumulation in diaphragm at 10 mg/Kg/day. The assay is classed as functional. The essentials:
as §1

The test system of assay [17] is Rattus norvegicus. In words: In vivo galactitol inhibitory activity measured by its ability to inhibit galactitol accumulation in lens at 3 mg/Kg/day; NS=Not significant (% Inhibition). The assay is classed as functional, organism-based. Particulars: Lens of camera-type eye. In outline: as §1
The test system of assay [18] is Rattus norvegicus. In words: In vivo galactitol inhibitory activity measured by its ability to inhibit galactitol accumulation in lens at 10 mg/Kg/day; NS=Not significant (% Inhibition). It is filed as functional. Particulars: Lens of camera-type eye. In outline: as §1
For assay [19], the system named is Rattus norvegicus. In words: In vivo galactitol inhibitory activity measured by its ability to inhibit galactitol accumulation in sciatic nerve at 6 mg/Kg/day; NS=Not significant (% Inhibition). The assay is classed as functional, organism-based. In outline:
as §2

The subject of assay [20] is Rattus norvegicus. As to the kind of experiment: In vivo galactitol inhibitory activity measured by its ability to inhibit galactitol accumulation in diaphragm at 3 mg/Kg/day; NS=Not significant (% Inhibition). The assay is classed as functional, organism-based. The essentials:
as §1

The subject of assay [21] is Rattus norvegicus. In words: In vivo galactitol inhibitory activity measured by its ability to inhibit galactitol accumulation in sciatic nerve at 3 mg/Kg/day; NS=Not significant (% Inhibition). It is filed as functional, organism-based. The essentials: as §2
Assay [22] has as its system Rattus norvegicus. As to the kind of experiment: In vivo galactitol inhibitory activity measured by its ability to inhibit galactitol accumulation in sciatic nerve at 10 mg/Kg/day; NS=Not significant (% Inhibition). The assay is classed as functional, organism-based. In outline: as §2
Assay [23] deals with Rattus norvegicus. In words: In vivo galactitol inhibitory activity measured by its ability to inhibit galactitol accumulation in diaphragm at 6 mg/Kg/day; NS=Not significant (% Inhibition). The assay is classed as functional, organism-based. In outline:
as §1

Assay [24] has as its system Rattus norvegicus. In words: In vivo galactitol inhibitory activity measured by its ability to inhibit galactitol accumulation in sciatic nerve at 9 mg/Kg/day; NS=Not significant (% Inhibition). It is filed as functional, organism-based. In outline: as §2
Assay [25] has as its system Rattus norvegicus. In words: In vivo galactitol inhibitory activity measured by its ability to inhibit galactitol accumulation in diaphragm at 9 mg/Kg/day; NS=Not significant (% Inhibition). The assay is classed as functional, organism-based. The essentials: as §1
Assay [26] has as its system Rattus norvegicus. In words: In vivo galactitol inhibitory activity measured by its ability to inhibit galactitol accumulation in sciatic nerve at 3 mg/Kg/day. It is filed as functional. The essentials:
as §2

Assay [27] has as its system Rattus norvegicus. In words: In vivo galactitol inhibitory activity measured by its ability to inhibit galactitol accumulation in lens at 9 mg/Kg/day; NS=Not significant (% Inhibition). It is filed as functional, organism-based. Particulars: Lens of camera-type eye. In outline:
as §2

The test system of assay [28] is Mus musculus. As to the kind of experiment: Antihyperglycemic activity measured as percent decrease in mice plasma glucose at 87 mg/Kg/day. The assay is classed as functional. In outline:
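Male db/db (C57BL/KsJ) mice, 4–6 per group, dosed at the stated mg/kg per day. Plasma glucose is expressed as percent decrease versus the vehicle-treated group. Values are mean ± SE.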

In the case of `CCN1C(=O)c2ccc(Cl)cc2C12CC(=O)NC2=O` (centres undefined), the inhibition result in the assay with Rattus norvegicus [1], in the assay on Rattus norvegicus [2] and in the assay on Rattus norvegicus [5] was “inactive” each time. The inhibition (in general, the share of the control response that was lost under treatment) in assay [3] was determined as 14%; in assay [6] it was 37%. The molecule further came in with a Decrease in the assay with Mus musculus [4] of less than 15%.

With `O=C1CC2(C(=O)N1)c1cc(Cl)ccc1C(=O)N2Cc1ccc(Br)cc1F` (centres undefined), in the assay on Rattus norvegicus [7], the inhibition result is “inactive”. The figures for the inhibition in [3] and in [6] were 13% and 70%, respectively. For the same molecule, the inhibition in vivo (usually the percentage by which the read-out fell short of the control) at 97 mg/kg/day with Rattus norvegicus [8] came out at 30%; in the assay on Rattus norvegicus [9] it was 24%. This molecule gave a Decrease in the assay with Mus musculus [4] of less than 15%.

Take `CCCN1C(=O)c2cc(Cl)c(Cl)cc2C12CC(=O)NC2=O` (centres undefined): the inhibition result with Rattus norvegicus [10], in the assay on Rattus norvegicus [11] and with Rattus norvegicus [12] was “inactive” in each case. For the same molecule, in the assay on Mus musculus [4], the Decrease is reported as less than 15%.

For the molecule `COc1ccc2c(C(=S)N(C)CC(=O)O)cccc2c1C(F)(F)F` [TOLRESTAT], the inhibition in vivo at 6 mg/kg/day with Rattus norvegicus [13] was 80%; in the assay on Rattus norvegicus [15] it was 53%. Further, in the assay with Rattus norvegicus [14], the inhibition result was “inactive”.

`COC(=O)c1ccc2c(c1)C1(CC(=O)NC1=O)N(C)C2=O` (centres undefined) displayed an inhibition in vivo at 10 mg/kg/day with Rattus norvegicus [16] of 16%. The inhibition entry in the assay with Rattus norvegicus [17], in the assay with Rattus norvegicus [18], in the assay on Rattus norvegicus [19], in the assay with Rattus norvegicus [20], in the assay on Rattus norvegicus [14] and in the assay with Rattus norvegicus [21] was “inactive” each time. The inhibition entry with Rattus norvegicus [22] and in the assay on Rattus norvegicus [23] was “inactive” each time. Moreover, the inhibition in assay [3] is 14%; in [6], 49%. The Decrease in the assay with Mus musculus [4] was less than 15%.

In the case of `CN1C(=O)c2c(Cl)cccc2C12CC(=O)NC2=O` (centres undefined), the inhibition entry with Rattus norvegicus [17], in the assay on Rattus norvegicus [19], in the assay on Rattus norvegicus [24], in the assay on Rattus norvegicus [20], in the assay on Rattus norvegicus [14] and in the assay with Rattus norvegicus [23] was “inactive” in each case. Also, the inhibition entry in the assay with Rattus norvegicus [25] and in the assay on Rattus norvegicus [27] was “inactive” throughout. Also, the inhibition in assay [3] is 29%; in assay [6], 65%. Besides, the Decrease in the assay with Mus musculus [4] is less than 15%. Further, the inhibition in vivo at 3 mg/kg/day in the assay on Rattus norvegicus [26] worked out at 21%.

In the assay with Mus musculus [28], `CC(C)N1C2(CC(=O)NC2=O)c2ccccc2S1(=O)=O` (centres undefined) returned a Decrease of 27%.
